Laboratory results taken from the M2OR odorant receptor database.

What was measured:
Conditions in all cases: stereoisomer not certain
OR3A1 (Homo sapiens) = biological target: T1, OR3A1 (Homo sapiens) (UniProt P47881)
T1 sequence (whole entry): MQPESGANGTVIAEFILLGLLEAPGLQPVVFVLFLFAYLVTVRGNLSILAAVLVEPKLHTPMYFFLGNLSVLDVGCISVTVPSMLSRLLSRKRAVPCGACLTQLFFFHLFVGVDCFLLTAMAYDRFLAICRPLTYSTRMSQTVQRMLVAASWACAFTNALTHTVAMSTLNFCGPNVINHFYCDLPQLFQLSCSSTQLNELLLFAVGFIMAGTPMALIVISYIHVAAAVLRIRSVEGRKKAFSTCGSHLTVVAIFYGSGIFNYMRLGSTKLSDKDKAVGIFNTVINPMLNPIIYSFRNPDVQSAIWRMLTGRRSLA
Method in brief: (§1)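 Whether a receptor–molecule pair is responsive (active) rests on the original authors' judgment that its measured signal was statistically different from baseline. Pairs without that judgment are non-responsive (inactive). Sources used varied assay methods, commonly transient luciferase assays in mammalian cell lines.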

OR2Y1 (Homo sapiens) = OR2Y1 (Homo sapiens) (UniProt Q8NGV0)
Method in brief: as §1

OR2Z1 (Homo sapiens) = OR2Z1 (Homo sapiens) (UniProt Q8NG97)
Method in brief: as §1

OR3A2 (Homo sapiens) = OR3A2 (Homo sapiens) (UniProt P47893)
Method in brief: as §1

OR3A3 (Homo sapiens) = OR3A3 (Homo sapiens) (UniProt P47888)
Method in brief: as §1

OR4A15 (Homo sapiens) = OR4A15 (Homo sapiens) (UniProt Q8NGL6)
Method in brief: as §1

OR4A16 (Homo sapiens) = OR4A16 (Homo sapiens) (UniProt Q8NH70)
Method in brief: as §1

OR4A47 (Homo sapiens) = OR4A47 (Homo sapiens) (UniProt Q6IF82)
Method in brief: as §1

OR4A5 (Homo sapiens) = OR4A5 (Homo sapiens) (UniProt Q8NH83)
Method in brief: as §1

OR4A8 (Homo sapiens) = OR4A8 (Homo sapiens) (UniProt P0C604)
Method in brief: as §1

OR4B1 (Homo sapiens) = OR4B1 (Homo sapiens) (UniProt Q8NGF8)
Method in brief: as §1

OR4C11 (Homo sapiens) = OR4C11 (Homo sapiens) (UniProt Q6IEV9)
Method in brief: as §1

OR4C12 (Homo sapiens) = OR4C12 (Homo sapiens) (UniProt Q96R67)
Method in brief: as §1

OR4C13 (Homo sapiens) = OR4C13 (Homo sapiens) (UniProt Q8NGP0)
Method in brief: as §1

OR4C15 (Homo sapiens) = OR4C15 (Homo sapiens) (UniProt Q8NGM1)
Method in brief: as §1

OR2Y1 = test system: OR2Y1
Method in brief: as §1

OR3A1 [1] = test system: OR3A1
Method in brief: as §1
Target sequence in this assay (as listed by the source): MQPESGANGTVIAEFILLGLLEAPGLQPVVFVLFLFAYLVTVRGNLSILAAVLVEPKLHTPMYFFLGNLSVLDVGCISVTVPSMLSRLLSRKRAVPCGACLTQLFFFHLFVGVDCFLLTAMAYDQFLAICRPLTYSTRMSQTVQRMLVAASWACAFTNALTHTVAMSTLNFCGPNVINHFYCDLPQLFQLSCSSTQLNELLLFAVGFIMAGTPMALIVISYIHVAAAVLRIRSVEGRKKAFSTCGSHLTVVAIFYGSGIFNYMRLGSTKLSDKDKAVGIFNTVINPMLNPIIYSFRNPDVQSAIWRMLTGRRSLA

OR3A2 R317K = test system: OR3A2 R317K
Method in brief: as §1

OR3A3 T48I L132F = test system: OR3A3 T48I L132F
Method in brief: as §1

OR3A1 [2] = test system: OR3A1; remark: listed apart in the source
Method in brief: as §1

Measured: odorant receptor agonist call

Sequence of OR4C13 (Homo sapiens) (Q8NGP0 whole entry): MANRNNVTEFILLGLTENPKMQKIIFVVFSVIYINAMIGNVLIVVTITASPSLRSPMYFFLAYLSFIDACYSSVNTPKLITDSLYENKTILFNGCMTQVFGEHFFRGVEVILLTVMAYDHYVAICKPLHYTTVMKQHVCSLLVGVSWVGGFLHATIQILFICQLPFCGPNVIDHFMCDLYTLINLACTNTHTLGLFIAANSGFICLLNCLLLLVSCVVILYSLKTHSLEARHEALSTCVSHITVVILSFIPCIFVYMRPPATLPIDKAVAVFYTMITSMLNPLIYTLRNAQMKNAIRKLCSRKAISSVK
Sequence of OR4A47 (Homo sapiens) (Q6IF82 whole entry): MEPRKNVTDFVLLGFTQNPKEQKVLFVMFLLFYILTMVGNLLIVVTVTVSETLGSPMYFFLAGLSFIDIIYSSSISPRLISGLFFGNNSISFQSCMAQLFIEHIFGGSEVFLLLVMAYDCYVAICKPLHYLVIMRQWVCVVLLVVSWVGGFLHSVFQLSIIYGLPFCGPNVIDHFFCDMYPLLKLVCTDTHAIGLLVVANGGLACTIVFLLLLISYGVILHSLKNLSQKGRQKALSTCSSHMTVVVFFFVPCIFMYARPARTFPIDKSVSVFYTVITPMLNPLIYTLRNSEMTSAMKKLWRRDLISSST
Sequence of OR4A5 (Homo sapiens) (Q8NH83 whole entry): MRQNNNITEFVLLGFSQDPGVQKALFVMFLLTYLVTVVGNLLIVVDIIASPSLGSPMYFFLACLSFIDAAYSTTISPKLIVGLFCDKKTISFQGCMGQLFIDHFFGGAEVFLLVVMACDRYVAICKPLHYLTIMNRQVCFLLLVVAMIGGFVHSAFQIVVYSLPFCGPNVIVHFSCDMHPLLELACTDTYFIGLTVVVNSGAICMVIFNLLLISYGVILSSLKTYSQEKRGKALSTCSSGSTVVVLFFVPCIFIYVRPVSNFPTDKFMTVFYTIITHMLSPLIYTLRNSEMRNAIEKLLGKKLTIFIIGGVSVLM
Sequence of OR4C12 (Homo sapiens) (Q96R67 whole entry): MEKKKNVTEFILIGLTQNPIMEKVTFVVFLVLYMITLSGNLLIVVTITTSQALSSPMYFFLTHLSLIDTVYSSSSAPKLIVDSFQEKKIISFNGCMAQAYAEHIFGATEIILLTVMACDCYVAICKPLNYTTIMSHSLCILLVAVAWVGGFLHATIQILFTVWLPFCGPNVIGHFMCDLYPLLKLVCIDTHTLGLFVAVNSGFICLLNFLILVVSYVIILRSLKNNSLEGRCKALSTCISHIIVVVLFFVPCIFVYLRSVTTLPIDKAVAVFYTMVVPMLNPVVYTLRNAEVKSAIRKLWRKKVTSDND
Sequence of OR3A2 (Homo sapiens) (P47893 whole entry): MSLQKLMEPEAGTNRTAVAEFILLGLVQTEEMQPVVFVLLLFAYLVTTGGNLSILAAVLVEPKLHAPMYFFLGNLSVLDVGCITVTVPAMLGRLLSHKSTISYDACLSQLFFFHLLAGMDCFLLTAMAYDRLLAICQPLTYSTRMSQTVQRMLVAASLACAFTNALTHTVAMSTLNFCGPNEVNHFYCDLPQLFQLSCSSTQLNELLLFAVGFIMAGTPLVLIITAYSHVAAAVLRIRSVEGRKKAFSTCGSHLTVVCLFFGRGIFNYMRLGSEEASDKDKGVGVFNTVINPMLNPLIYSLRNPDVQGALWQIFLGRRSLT
Sequence of OR4C11 (Homo sapiens) (Q6IEV9 whole entry): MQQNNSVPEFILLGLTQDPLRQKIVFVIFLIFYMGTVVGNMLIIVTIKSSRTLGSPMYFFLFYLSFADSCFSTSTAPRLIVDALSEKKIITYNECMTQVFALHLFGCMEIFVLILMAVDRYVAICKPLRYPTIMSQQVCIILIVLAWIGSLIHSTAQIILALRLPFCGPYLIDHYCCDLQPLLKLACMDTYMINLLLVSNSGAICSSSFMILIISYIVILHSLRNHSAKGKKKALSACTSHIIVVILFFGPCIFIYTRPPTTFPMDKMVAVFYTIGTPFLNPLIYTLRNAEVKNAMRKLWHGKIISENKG
Sequence of OR2Y1 (Homo sapiens) (Q8NGV0 whole entry): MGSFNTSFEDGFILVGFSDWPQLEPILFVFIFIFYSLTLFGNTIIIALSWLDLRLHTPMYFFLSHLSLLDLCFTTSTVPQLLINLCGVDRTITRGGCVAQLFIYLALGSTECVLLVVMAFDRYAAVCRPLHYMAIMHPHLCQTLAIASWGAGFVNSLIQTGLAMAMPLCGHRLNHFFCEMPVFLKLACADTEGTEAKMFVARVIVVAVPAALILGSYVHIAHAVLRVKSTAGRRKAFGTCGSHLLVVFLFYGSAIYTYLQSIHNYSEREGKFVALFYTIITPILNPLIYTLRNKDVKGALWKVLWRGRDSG
Sequence of OR4A16 (Homo sapiens) (Q8NH70 whole entry): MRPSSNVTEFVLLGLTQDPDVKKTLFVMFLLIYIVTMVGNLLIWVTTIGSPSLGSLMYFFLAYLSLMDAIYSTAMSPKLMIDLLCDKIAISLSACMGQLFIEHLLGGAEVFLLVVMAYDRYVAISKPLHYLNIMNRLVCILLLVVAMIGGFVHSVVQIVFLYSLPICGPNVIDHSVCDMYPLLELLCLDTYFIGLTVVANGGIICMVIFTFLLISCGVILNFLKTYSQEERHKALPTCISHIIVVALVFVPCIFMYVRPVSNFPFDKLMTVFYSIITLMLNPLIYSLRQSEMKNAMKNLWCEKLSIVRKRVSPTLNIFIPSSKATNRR
Sequence of OR4B1 (Homo sapiens) (Q8NGF8 whole entry): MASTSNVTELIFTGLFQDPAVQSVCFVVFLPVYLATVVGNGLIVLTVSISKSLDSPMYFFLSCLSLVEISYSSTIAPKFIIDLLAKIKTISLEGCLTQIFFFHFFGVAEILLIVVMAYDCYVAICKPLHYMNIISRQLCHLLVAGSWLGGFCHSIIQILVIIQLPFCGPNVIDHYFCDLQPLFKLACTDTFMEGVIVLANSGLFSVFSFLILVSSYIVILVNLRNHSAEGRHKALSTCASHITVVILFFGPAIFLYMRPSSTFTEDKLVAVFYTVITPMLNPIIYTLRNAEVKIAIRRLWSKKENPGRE
Sequence of OR3A3 (Homo sapiens) (P47888 whole entry): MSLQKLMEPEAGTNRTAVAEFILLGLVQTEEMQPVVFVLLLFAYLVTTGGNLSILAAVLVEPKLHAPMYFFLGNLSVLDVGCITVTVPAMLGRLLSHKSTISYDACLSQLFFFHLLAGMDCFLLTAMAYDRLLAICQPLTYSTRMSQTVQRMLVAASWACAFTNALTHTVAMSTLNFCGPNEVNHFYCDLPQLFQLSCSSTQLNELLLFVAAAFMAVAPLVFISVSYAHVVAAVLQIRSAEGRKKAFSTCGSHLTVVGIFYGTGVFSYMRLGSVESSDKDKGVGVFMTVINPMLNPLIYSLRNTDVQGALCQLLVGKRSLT
Sequence of OR2Z1 (Homo sapiens) (Q8NG97 whole entry): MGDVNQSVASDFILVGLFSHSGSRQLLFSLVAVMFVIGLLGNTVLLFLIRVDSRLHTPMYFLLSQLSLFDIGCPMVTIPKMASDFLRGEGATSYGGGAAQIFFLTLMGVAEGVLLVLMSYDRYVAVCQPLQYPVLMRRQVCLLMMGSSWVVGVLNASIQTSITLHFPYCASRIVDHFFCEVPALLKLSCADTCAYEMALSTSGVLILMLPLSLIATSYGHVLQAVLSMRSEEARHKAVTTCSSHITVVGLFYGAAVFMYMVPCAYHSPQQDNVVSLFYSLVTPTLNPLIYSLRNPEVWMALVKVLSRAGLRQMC
Sequence of OR4A15 (Homo sapiens) (Q8NGL6 whole entry): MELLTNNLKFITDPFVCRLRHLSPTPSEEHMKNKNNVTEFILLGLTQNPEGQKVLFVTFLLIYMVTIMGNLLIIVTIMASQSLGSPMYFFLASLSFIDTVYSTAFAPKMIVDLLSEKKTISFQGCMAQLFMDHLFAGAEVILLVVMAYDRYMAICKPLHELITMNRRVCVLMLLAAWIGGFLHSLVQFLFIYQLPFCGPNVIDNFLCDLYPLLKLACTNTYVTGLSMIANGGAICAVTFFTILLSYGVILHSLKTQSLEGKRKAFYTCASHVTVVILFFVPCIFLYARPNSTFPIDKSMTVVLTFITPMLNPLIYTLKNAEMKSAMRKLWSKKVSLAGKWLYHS
Sequence of OR4A8 (Homo sapiens) (P0C604 whole entry): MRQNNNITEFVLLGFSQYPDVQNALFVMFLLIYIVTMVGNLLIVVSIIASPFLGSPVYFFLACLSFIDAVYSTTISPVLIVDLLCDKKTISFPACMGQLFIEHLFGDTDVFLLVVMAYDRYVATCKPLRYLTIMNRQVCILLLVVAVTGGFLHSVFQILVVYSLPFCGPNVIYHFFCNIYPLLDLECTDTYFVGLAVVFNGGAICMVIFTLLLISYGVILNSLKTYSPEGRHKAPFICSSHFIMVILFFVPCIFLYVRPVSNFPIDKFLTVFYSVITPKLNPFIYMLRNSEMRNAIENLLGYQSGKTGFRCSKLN
Sequence of OR3A2 R317K (as listed by the source, stated change not applied): as the sequence (P47893 whole entry) above, with R317K counted along it
Sequence of OR4C15 (Homo sapiens) (Q8NGM1 whole entry): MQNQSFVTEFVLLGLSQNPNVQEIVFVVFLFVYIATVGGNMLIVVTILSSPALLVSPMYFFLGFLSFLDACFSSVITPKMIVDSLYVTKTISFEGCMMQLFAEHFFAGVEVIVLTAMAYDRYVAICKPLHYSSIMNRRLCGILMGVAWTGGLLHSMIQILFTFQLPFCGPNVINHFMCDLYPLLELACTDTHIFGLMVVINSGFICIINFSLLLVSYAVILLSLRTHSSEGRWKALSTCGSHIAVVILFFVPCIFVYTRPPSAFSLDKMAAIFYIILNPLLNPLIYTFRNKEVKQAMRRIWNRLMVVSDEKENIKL
Sequence of OR2Y1 (as listed by the source): as the sequence (Q8NGV0 whole entry) above, with V200L counted along it

O=Cc1ccc2c(c1)OCO2
inactive: OR3A1 (Homo sapiens)

Cc1c([N+](=O)[O-])c(C)c([N+](=O)[O-])c(C(C)(C)C)c1[N+](=O)[O-]
not listed: OR2Y1 | OR3A1 [1] | OR3A2 R317K | OR3A3 T48I L132F | OR3A1 [2]
inactive: all other assays above

CC(=O)C=Cc1ccc2c(c1)OCO2
active: OR3A1 (Homo sapiens)

C=CCOC(=O)Cc1ccccc1
not listed: OR4A8 (Homo sapiens) | OR4C15 (Homo sapiens) | OR3A1 [2]
inactive: all other assays above

C=CCc1ccc2c(c1)OCO2
inactive: OR3A1 (Homo sapiens)

CC(C=O)Cc1ccc2c(c1)OCO2 (stereo not drawn)
inactive: OR3A1 [2] | OR3A1 [1]
active: OR3A1 (Homo sapiens)
